# MC4R antag cAMP: antagonists of human melanocortin 4 receptor (MC4R) | P32245 | MC4R-expressing cells, MTII-stimulated cAMP, LANCE TR-FRET | inhibition, % at 6.5 µM | 0.48% of 360,000 active;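 active = inhibition above its plate's cutoff, the mean of tested wells on that plate plus 3 SD, cut at about 29% in these data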
#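 system = U2OS cells with stable human MC4R expression | also added = Melanotan II challenge after compound preincubation | dosing = one concentration, 6.5 µM nominal | incubation = compound 30 min, challenge 1 h, detection 1 h | measured by = TR-FRET with Eu-cAMP and labeled anti-cAMP, 671 nm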
# HTR2A ag: mouse HTR2A agonism via beta-arrestin recruitment; 0.66% of 360,000 active; AID 624169; P35363; activation, % at 7.6 µM; CHO-K1 mHTR2A beta-arrestin complementation, luminescence; percent of 30 µM serotonin response;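 active = activation above a run cutoff, the mean activation of all tested compounds plus 3 SD, cut at about 14% in these data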
# Target sequence (P35363 whole entry, looked up): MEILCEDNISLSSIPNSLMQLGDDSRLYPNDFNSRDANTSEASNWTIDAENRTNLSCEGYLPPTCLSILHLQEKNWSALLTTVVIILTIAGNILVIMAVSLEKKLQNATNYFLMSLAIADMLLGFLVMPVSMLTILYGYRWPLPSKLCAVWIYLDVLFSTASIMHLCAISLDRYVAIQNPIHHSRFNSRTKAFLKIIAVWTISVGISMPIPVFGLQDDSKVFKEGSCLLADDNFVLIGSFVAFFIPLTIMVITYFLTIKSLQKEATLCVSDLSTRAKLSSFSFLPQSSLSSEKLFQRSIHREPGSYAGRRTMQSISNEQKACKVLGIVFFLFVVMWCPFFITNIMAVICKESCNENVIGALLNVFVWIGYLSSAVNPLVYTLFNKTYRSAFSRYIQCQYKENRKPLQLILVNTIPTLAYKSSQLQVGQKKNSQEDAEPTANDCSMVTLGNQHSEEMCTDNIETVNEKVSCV
# MC4R barr agon: activates human MC4R beta-arrestin recruitment | activation, % at 8.9 µM | P32245 | 0.98% of 360,000 active | U2OS MC4R beta-arrestin complementation, luminescence; percent of melanotan II response, DMSO zero;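 active = activation above a per-plate cutoff, the mean activation of sample wells on that plate plus 3 SD, cut at about 8% in these data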
# EBI2 antag: antagonists of human EBI2 receptor; 0.81% of 360,000 active; P32249; EBI2 beta-arrestin recruitment, luminescence, 7a,25-OHC stimulated; inhibition, % at 5 µM; in the data active = inhibition above about 38%;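 also: enzyme fragment complementation signal reports receptor beta-arrestin coupling in cells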
# MOR ag counter: OPRM1 agonism in mouse HTR2A counterscreen. 5.3% of 2,300 active. shares compounds with HTR2A ag. activation, % at 9.3 µM. U2OS OPRM1 beta-arrestin PathHunter, luminescence; DMSO 0%, DAMGO 9.3 µM 100%;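 active = mean activation above the mean of DMSO-only wells plus 3 SD, cut at about 0.5% in these data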
# HTR2A ag conf: mouse HTR2A agonism confirmed; shares compounds with HTR2A ag; CHO-K1 PathHunter beta-arrestin recruitment, luminescence; DMSO 0%, 30 µM serotonin 100%; activation, % at 7.6 µM; 19% of 2,300 active; AID 624381;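 active = mean activation across triplicates above the hit threshold derived in the original primary screen, cut at about 15% in these data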
# A number is an active result; – = inactive; · = no result given. Most compounds without a hit are left out; they make up all but 2.8% or so of the library.
SMILES,MC4R antag cAMP,HTR2A ag,MC4R barr agon,EBI2 antag,MOR ag counter,HTR2A ag conf
Cc1nc2c([nH]1)C1(CCN(Cc3ccccc3)CC1)C(C#N)=C(N)O2,–,33.1,–,–,–,–
CCOc1ccccc1C(=O)NCCNC(=O)c1ccccc1OCC,–,–,–,–,·,·
Cc1sc(-c2ccccn2)nc1OC(=O)c1ccc(F)cc1F,–,14.8,–,–,–,–
CC(C)c1ccc(NC2CCCN(C(=O)c3ccc4nccnc4c3)C2)cc1 (configuration not stated),–,20.7,–,–,–,–
COc1ccc(NC(=O)CSc2nc3ccc(Nc4nc(N5CCOCC5)nc(N5CCOCC5)n4)cc3s2)cc1,–,14.7,–,–,–,18.5
Cc1cc([N+](=O)[O-])c2[nH]c(C(=O)N/N=C/c3ccccc3C(=O)O)c(-c3ccccc3)c2c1,–,17.6,–,–,–,–
Cc1c(CCOC(=O)c2cccc([N+](=O)[O-])c2)sc[n+]1CC(=O)c1ccccc1,–,–,–,–,·,·
COc1ccc(NC(=S)Nc2ccc(F)cc2)cc1,–,–,–,–,·,·
O=C(C[n+]1cc(-c2ccccc2)n2c1CCC2)Nc1nc(-c2ccc(F)cc2)cs1,–,20.6,–,–,–,51.4
COc1cc(/C=N/NC(=O)CC(=O)NC2CCCCC2)ccc1O,–,15.8,–,–,0.9,–
Cn1c2c(c3ccccc31)CCN(CCCCN1CCN(c3ccccc3)CC1)C2=O,–,21,–,–,–,40
O=C(CC1CCCC1)N1CCN(S(=O)(=O)c2cccc(Br)c2)CC1,–,–,–,–,·,·
COc1cccc(C(=O)NNC(=O)CCN2CCN(c3ccccc3)CC2)c1,–,23,–,–,–,48
CCN1CCN(c2oc(/C=C/c3ccccc3)nc2C#N)CC1,–,–,–,–,·,·
COc1cccc(-c2nc(-c3ccc(NC(=O)Cc4ccccc4OC)cc3)no2)c1,–,–,–,–,·,·
CC1(Oc2ccccc2-c2ccn[nH]2)CCN(Cc2ccc(OC(F)(F)F)cc2)C1 (configuration not stated),–,–,–,–,·,·
O=C1C(=O)c2ccccc2C(O)=C1c1cccc([N+](=O)[O-])c1,–,20.4,–,–,–,–
OC(COc1ccc(OCC(O)CN2CCCCC2)cc1)CN1CCCCC1 (configuration not stated),–,16.8,–,–,–,–
CCc1nc2c(OCc3ccc(F)c(F)c3)cccn2c1N(C)C(=O)c1ccc(OC)cc1,–,–,–,–,·,·
CN(CC(=O)Nc1cccnc1)S(=O)(=O)c1ccc(Br)cc1,–,16.9,–,–,–,–
CC(=O)Nc1ccc(S(=O)(=O)N2c3ccccc3NC(=O)CC2C)c(Cl)c1 (configuration not stated),–,17,–,–,–,–
CC(OC(=O)Cc1ccc(Br)cc1)C(=O)NC1CCCC1 (configuration not stated),–,–,–,–,·,·
CS(=O)(=O)CCC(C(=O)OCc1ccc(Cl)cc1)N1C(=O)c2ccccc2C1=O (configuration not stated),–,17,–,–,–,–
COc1cccc(C=Nc2ccc3c(c2)CCC3)c1O,–,15,–,–,–,–
c1ccc(-c2csc(N3CCCCCC3)n2)cc1,–,–,–,–,·,·
SMILES,MC4R antag cAMP,HTR2A ag,MC4R barr agon,EBI2 antag,MOR ag counter,HTR2A ag conf
C[C@@H]1c2ccccc2N2C[C@H](Cc3ccc(C(=O)c4ccccc4)cc3)C[C@@H]12,–,15.8,–,–,–,–
O=C1NCCN(CC2CCN(CCc3ccc(Cl)c(Cl)c3)CC2)C1=O,–,–,–,–,·,·
CCC(=O)N1CCCC(C)(C(=O)Nc2ccc(C)c(C)c2)C1 (configuration not stated),–,17.4,–,–,–,–
CC(=O)c1cccc(NS(=O)(=O)c2ccc(N/C=C/C(=O)c3ccc(F)cc3)cc2)c1,–,–,–,–,·,·
Cc1nnc(SCC(=O)c2ccc(Br)cc2)s1,–,–,–,–,·,·
O=C1OC(N2CCN(c3ccccn3)CC2)c2ccccc21 (configuration not stated),–,14.7,–,–,–,22.6
O=C(Nc1c(C(=O)N2CCOCC2)cnn1-c1ccccc1)c1ccccc1,–,–,–,–,·,·
Nc1nc(F)nc2c1ncn2[C@@H]1O[C@H](CO)[C@@H](O)[C@H]1O,–,19.9,–,–,0.9,–
CN(C)c1ncnc2c1ncn2[C@H]1CN(Cc2ccc(-c3ccccc3)cc2)C[C@@H](CO)O1,–,–,–,–,·,·
O=C1NC(=O)C(Cc2cccc(Oc3ccccc3)c2)S1 (configuration not stated),–,15,–,–,–,–
CC(C)[C@@H]1Cc2[nH]c(=S)[nH]c(=O)c2[C@H](CCc2ccccc2)O1,·,–,·,–,·,·
C#CCOC(=O)CCCC(=O)Nc1ccccc1OC,–,18,–,–,–,–
N#Cc1c(N)nc(SCc2ccccc2)c(C#N)c1-c1ccco1,–,15.2,–,–,–,–
COc1ccccc1C(=O)NCCN1CCN(c2ccccc2)CC1,–,15,–,–,–,70
C[C@H]1COc2cccc(N(C)CCO)c2S(=O)(=O)N1,·,–,·,–,·,·
CC(=NNS(=O)(=O)c1cccc([N+](=O)[O-])c1)c1ccc(-n2ccnc2)cc1,–,15.3,–,–,–,–
O=C(COC(=O)/C=C/c1ccc(OC(F)F)cc1)NCCN1C(=O)CSC1=O,–,–,–,–,·,·
COc1cccc(C(=O)Nc2ccccc2C(=O)NCC2CCCO2)c1 (configuration not stated),–,–,–,–,·,·
O=C(COC(=O)c1ccccc1O)NCCC1=CCCCC1,–,–,–,–,·,·
COC(=O)[C@H](CC(C)C)NC(=O)Cn1cnc(C(=O)Nc2ccc(C)c(C)c2)n1,–,–,–,–,·,·
COc1ccc(C2=NO[C@@](CC(=O)O)(C(=O)Nc3ccc4c(c3)OCCO4)C2)cc1,–,15.5,–,–,1.0,–
COc1ccc(C2c3ccc(O)cc3Oc3ncn4nc(-c5ccccn5)nc4c32)cc1OC (configuration not stated),–,–,–,–,·,·
CN(C)CCNC(=O)c1cccc(-c2cnc3c(NC=O)cc(-c4ccccc4F)cn23)c1,–,–,–,–,·,·
CCCC(=O)N1CCCC1(C)C(=O)NCCc1ccccn1 (configuration not stated),–,22,–,–,–,–
OC(c1cc(C(F)(F)F)nc2c(C(F)(F)F)cccc12)C1CCCCN1 (configuration not stated),–,31,–,–,1.3,–
Cc1ccccc1NC(=O)c1c([N+](=O)[O-])cnn1C,–,–,–,–,·,·
COc1ccc2c(c1)CO[C@]21O[C@H](CCO)C[C@H](O)[C@H]1O,·,–,·,–,·,·

# Screening data: PubChem BioAssay, several laboratories
